The values below come from paper PMC12505120 (RSC Advances, 2025).

Assay [1] deals with HSA (Homo sapiens, UniProt P02768). The assay can be described thus: HSA tryptophan fluorescence quenching. Type of assay: binding. Conditions: for Stern–Volmer quenching constant Ksv × 10^4: values × 10^4, HSA 2.5 μM, Tris–HCl pH 7.4, 10% DMSO, 24 h; for ΔG: ΔG = −RT ln Kb; for predominant interaction mode with HSA: according to Ross's proposal from the signs of ΔH and ΔS. The gist of the method: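 HSA in Tris–HCl (4.5 mM Trizma HCl, 0.5 mM Trizma base, 50 mM NaCl) held at 2.5 μM with test compound at 1, 2.5, 5, 10, 15, 20, 25 or 30 μM, using 10% DMSO. Incubated 24 h in a water bath at 300 K or 310 K. Excitation 270 nm, emission 300–500 nm, triplicates. Intensity at 330 nm fitted to Stern–Volmer (F0/F vs [Q]) and log((F0−F)/F) vs log[Q]. ΔG = −RT ln Kb.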

The subject of assay [2] is bovine serum albumin (BSA). Conditions: cited from earlier work.

SMILES strings stand for the structures. Read-outs that look alike come from different tables or passages of the source.

Sequence of HSA (P02768 25-609): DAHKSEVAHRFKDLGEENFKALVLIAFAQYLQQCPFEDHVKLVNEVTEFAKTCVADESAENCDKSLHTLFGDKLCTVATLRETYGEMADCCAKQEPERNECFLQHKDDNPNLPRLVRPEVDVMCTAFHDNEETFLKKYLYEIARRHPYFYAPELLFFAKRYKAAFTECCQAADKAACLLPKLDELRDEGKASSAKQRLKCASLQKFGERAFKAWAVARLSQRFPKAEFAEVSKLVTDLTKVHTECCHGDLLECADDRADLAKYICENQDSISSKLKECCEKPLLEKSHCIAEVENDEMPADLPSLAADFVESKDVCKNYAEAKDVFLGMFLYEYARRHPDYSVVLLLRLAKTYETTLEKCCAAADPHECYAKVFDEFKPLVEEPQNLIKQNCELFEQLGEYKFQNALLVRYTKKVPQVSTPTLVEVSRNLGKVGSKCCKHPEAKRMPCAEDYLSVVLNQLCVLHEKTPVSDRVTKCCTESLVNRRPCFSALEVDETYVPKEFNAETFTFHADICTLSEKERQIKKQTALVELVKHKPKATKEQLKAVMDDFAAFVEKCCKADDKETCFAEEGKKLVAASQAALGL

For the compound `COc1ccc(/C=C/c2ccc(B3OC(C)(C)C(C)(C)O3)cc2)cc1` [3b], in assay [1] (T 300 K), the ΔS was determined as 82.1 J mol^−1 K^−1, the “Stern–Volmer quenching constant Ksv × 10^4” value came to 5.91 M^−1 and the ΔG is -5.69 kcal/mol. For the same compound, in assay [1] (T 310 K), the ΔS is listed as 83.3 J mol^−1 K^−1, the “Stern–Volmer quenching constant Ksv × 10^4” value was 8.69 M^−1 and the ΔG is -6.36 kcal/mol. In addition, the “predominant interaction mode with HSA” value in assay [1] is listed as “hydrophobic interactions”. Further, the fluorescence quenching mechanism entry in assay [1] (from temperature dependence of Ksv at 300 and 310 K) is listed as “dynamic fluorescence quenching mechanism”.
In the case of `COc1ccc(/C=C/c2cccc3c2COB3O)cc1` [5a], in assay [1] (T 300 K), the ΔS came out at 105.1 J mol^−1 K^−1, the “Stern–Volmer quenching constant Ksv × 10^4” value is recorded as 10.1 M^−1 and the ΔG was -7 kcal/mol. Also, in assay [1] (T 310 K), the ΔS is 122.4 J mol^−1 K^−1, the “Stern–Volmer quenching constant Ksv × 10^4” value was 17.7 M^−1 and the ΔG is -8.58 kcal/mol. Moreover, in assay [1], the “predominant interaction mode with HSA” value is listed as “hydrophobic interactions”.
Consider `COc1ccc(/C=C/c2ccc(B(O)O)cc2)cc1` [7a], for which, in assay [1] (T 300 K), the ΔS was found to be 74.5 J mol^−1 K^−1, the “Stern–Volmer quenching constant Ksv × 10^4” value worked out at 1.05 M^−1 and the ΔG was -6.69 kcal/mol. Besides, in assay [1] (T 310 K), the ΔS was found to be 22.9 J mol^−1 K^−1, the “Stern–Volmer quenching constant Ksv × 10^4” value stood at 0.53 M^−1 and the ΔG is -3.08 kcal/mol. The “predominant interaction mode with HSA” value in assay [1] is listed as “electrostatic forces”.
With `Oc1ccccc1-c1nc2ccccc2[nH]1` [HPBI, 2-(2-hydroxyphenyl)benzimidazole], the “binding constant to BSA” value was 1.2e+06 M⁻¹ in assay [2] (HPBI complexed with benzoxaborole) and 20000 M⁻¹ in assay [2] (free HPBI).
